Results taken from ChEMBL document CHEMBL3739335, “Phosphonooxymethyl Prodrug of Triptolide: Synthesis, Physicochemical Characterization, and Efficacy in Human Colon Adenocarcinoma and Ovarian Cancer Xenografts” (J Med Chem, 2015).
Activity calls are given as the source filed them. The calls are words filed in the database; no cut-off is given here.

Tests used:
[1] = Stability of the compound in simulated gastric fluid assessed as compound remaining after 8 hrs by HPLC analysis
[2] = Half life of the compound in buffer at 25 degC at pH 7.4; assay type: ADME
In short: (§1)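 Pseudo-first-order kobsd at each temperature was fitted to an Arrhenius plot, which was extrapolated to 25 and 4 °C. t1/2 and t90 (time for 10% loss) were calculated from the extrapolated kobsd.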

[3] = Chemical stability of the compound in buffer assessed as compound remaining at pH 1 after 4 hrs by HPLC analysis; assay type: physicochemical; conditions: read-out: Stability
[4] = Chemical stability of the compound in buffer assessed as compound remaining at pH 4 after 2 hrs by HPLC analysis; assay type: physicochemical; conditions: read-out: Stability
[5] = Chemical stability of the compound in buffer assessed as pseudo-first-order rate constant at 70 degC at pH 7.4 by Arrhenius plot analysis; assay type: physicochemical
Mus musculus [6] = assay: Toxicity in athymic nude mouse xenografted with human HT-29 cells assessed as skin irritation at 0.9 mg/kg, ip administered 14 days measured post last dose; assay type: organism-based; conditions: in vivo, 336 h
[7] = Chemical stability of the compound in buffer assessed as compound remaining at pH 9 after 1 hr by HPLC analysis; assay type: physicochemical; conditions: read-out: Stability
[8] = Chemical stability of the compound in buffer assessed as compound remaining at pH 2 after 24 hrs by HPLC analysis; assay type: physicochemical; conditions: read-out: Stability
[9] = Chemical stability of the compound in buffer assessed as compound remaining at pH 6 after 8 hrs by HPLC analysis; assay type: physicochemical; conditions: read-out: Stability
[10] = Chemical stability of the compound in buffer assessed as compound remaining at pH 4 after 4 hrs by HPLC analysis; assay type: physicochemical; conditions: read-out: Stability
[11] = Chemical stability of the compound in buffer assessed as pseudo-first-order rate constant at 50 degC at pH 7.4 by Arrhenius plot analysis; assay type: physicochemical
[12] = Shelf life of the compound in buffer assessed as time for 10% loss of compound at 25 degC at pH 7.4; assay type: physicochemical
In short: as §1

[13] = Stability of the compound in simulated intestinal fluid assessed as compound remaining at pH 7.5 after 8 hrs by HPLC analysis; assay type: ADME; conditions: read-out: Stability
In short: (§2)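 Drug incubated in simulated gastric fluid or simulated intestinal fluid and sampled at 0, 1, 2, 4, 8 and 24 h. Percent remaining was measured by reversed-phase C18 HPLC with photodiode-array detection, using a 20-min gradient of 10–70% acetonitrile against 10 mM sodium phosphate buffer at pH 7.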

[14] = Stability of the compound in glycine buffer at pH 9.8 after 1 hr in absence of bovine intestinal mucosal alkaline phosphatase; assay type: physicochemical; conditions: pH 9.8, 1 h
In short: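 Conversion in glycine buffer pH 9.8 with alkaline phosphatase from bovine intestinal mucosa; loss of compound and formation of triptolide followed, first-order fit for half-life. Control run in same buffer without enzyme for 1 h.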

Mus musculus [15] = assay: Toxicity in athymic nude mouse xenografted with human A2780 cells assessed as mortality at 0.6 to 0.9 mg/kg, po administered for 30 days; assay type: organism-based; conditions: in vivo, 720 h
In short: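 Female athymic nude mice, 7–9 weeks old, received 2.5 × 10^6 A2780 cells subcutaneously in the flank in 50% Matrigel/RPMI 1640. Mice were randomized at a mean tumor volume of 188 mm3, 10 per group. Daily oral gavage in USP saline (0.2 mL) for 30 days, dosed on group-mean body weight. Clinical signs, survival and body weights were recorded.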

[16] = Chemical stability of the compound in buffer assessed as compound remaining at pH 9 after 24 hrs by HPLC analysis; assay type: physicochemical; conditions: read-out: Stability
[17] = Stability of the compound in simulated intestinal fluid assessed as compound remaining at pH 7.5 after 2 hrs by HPLC analysis; assay type: ADME; conditions: read-out: Stability
In short: as §2

HT-29 = assay: Antitumor activity against human HT-29 cells xenografted in athymic nude mouse at 0.3 to 0.9 mg/kg, ip qd administered for 28 days; assay type: functional, organism-based
In short: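 Female athymic nude mice, 7–9 weeks, implanted s.c. on right flank with 1.74 × 10^6 HT-29 cells (ATCC, mycoplasma/rodent-pathogen tested) in 50% Matrigel/50% McCoy's 5A; randomized at mean tumor 110 mm3, 10/group. IP dosing in USP saline, 0.2 mL, over a 28-day treatment period. Tumor volume by caliper (L × W2/2) at least twice weekly, tumor weight at necropsy, survival, body weight.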

[18] = Chemical stability of the compound in buffer assessed as compound remaining at pH 1 after 8 hrs by HPLC analysis; assay type: physicochemical; conditions: read-out: Stability
[19] = Chemical stability of the compound in buffer assessed as compound remaining at pH 6 after 4 hrs by HPLC analysis; assay type: physicochemical; conditions: read-out: Stability
[20] = Stability of the compound in simulated intestinal fluid assessed as compound remaining at pH 7.5 after 4 hrs by HPLC analysis; assay type: ADME; conditions: read-out: Stability
In short: as §2

Mus musculus [21] = assay: Toxicity in athymic nude mouse xenografted with human A2780 cells assessed as survival at 0.6 to 0.9 mg/kg, ip administered for 30 days; assay type: organism-based; conditions: in vivo, 720 h
In short: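 Female athymic nude mice, 7–9 weeks old, carried subcutaneous flank A2780 xenografts (2.5 × 10^6 cells in 50% Matrigel). Randomized at 188 mm3 mean tumor volume, 10 per group. Daily intraperitoneal dosing in USP saline (0.2 mL) for 30 days, based on group-mean weight. Survival and clinical signs were monitored.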

[22] = Chemical stability of the compound in buffer assessed as compound remaining at pH 6 after 1 hr by HPLC analysis; assay type: physicochemical; conditions: read-out: Stability
[23] = Chemical stability of the compound in buffer assessed as compound remaining at pH 7.4 after 2 hrs by HPLC analysis; assay type: physicochemical; conditions: read-out: Stability
[24] = Stability of the compound in simulated intestinal fluid assessed as compound remaining at pH 7.5 after 1 hr by HPLC analysis; assay type: ADME; conditions: read-out: Stability
In short: as §2

[25] = Chemical stability of the compound in buffer assessed as compound remaining at pH 9 after 2 hrs by HPLC analysis; assay type: physicochemical; conditions: read-out: Stability
[26] = Chemical stability of the compound in buffer assessed as compound remaining at pH 4 after 24 hrs by HPLC analysis; assay type: physicochemical; conditions: read-out: Stability
[27] = target: T1, Alkaline phosphatase, tissue-nonspecific isozyme (Bos taurus, UniProt P09487); assay: Prodrug conversion in glycine buffer assessed as bovine intestinal mucosal alkaline phosphatase-mediated triptolide and formaldehyde formation at pH 9.8; assay type: ADME; conditions: cattle, isolated protein
T1 sequence (P09487 whole entry): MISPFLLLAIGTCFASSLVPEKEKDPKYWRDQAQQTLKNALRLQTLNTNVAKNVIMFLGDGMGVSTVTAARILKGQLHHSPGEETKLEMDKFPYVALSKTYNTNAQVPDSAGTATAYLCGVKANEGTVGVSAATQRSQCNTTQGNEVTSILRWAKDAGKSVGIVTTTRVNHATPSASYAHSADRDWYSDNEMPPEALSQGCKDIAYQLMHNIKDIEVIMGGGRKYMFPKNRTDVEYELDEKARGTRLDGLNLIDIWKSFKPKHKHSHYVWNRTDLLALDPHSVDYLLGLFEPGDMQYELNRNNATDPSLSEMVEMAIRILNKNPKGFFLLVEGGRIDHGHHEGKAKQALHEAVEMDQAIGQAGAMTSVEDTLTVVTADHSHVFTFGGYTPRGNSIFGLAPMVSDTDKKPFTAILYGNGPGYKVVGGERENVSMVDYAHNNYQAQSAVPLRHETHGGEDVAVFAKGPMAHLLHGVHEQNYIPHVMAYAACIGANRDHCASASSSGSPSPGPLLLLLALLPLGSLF

`CC(C)[C@]12O[C@H]1[C@@H]1O[C@]13[C@]1(O[C@H]1C[C@H]1C4=C(CC[C@@]13C)C(=O)OC4)[C@@H]2OCOP(=O)([O-])[O-].[Na+].[Na+]` [MINNELIDE] showed a remaining at 8 h [1] of 47%, a t1/2 [2] of 0.92 yr and a remaining at 4 h [3] of 62%. The remaining at 2 h [4] was 100%, the K [5] was 0.008659 h⁻¹ and the Activity (Mus musculus [6]) was “Toxic”. For the same compound, the remaining at 1 h [7] was 100%, the remaining at 24 h [8] was 83% and the remaining at 8 h [9] was 100%. It also gave a remaining at 4 h [10] of 100%, a K [11] of 0.001052 h⁻¹ and a Time [12] of 0.14 yr. For the same compound, the remaining at 8 h [13] was 99%, the Stability [14] was “Stable” and the Activity (Mus musculus [15]) was “Toxic”. For the same compound, the remaining at 24 h [16] was 100%, the remaining at 2 h [17] was 100% and the Activity (HT-29) was “Active”. For the same compound, the remaining at 8 h [18] was 39%, the remaining at 4 h [19] was 100% and the remaining at 4 h [20] was 100%. The Activity (Mus musculus [21]) was “Non-toxic”, the remaining at 1 h [22] was 100% and the remaining at 2 h [23] was 100%. For the same compound, the remaining at 1 h [24] was 100%, the remaining at 2 h [25] was 100% and the remaining at 24 h [26] was 99%. For the same compound, the Drug metabolism [27] was “metabolite_detected”.
